Measurements: ChEMBL document CHEMBL2417518, “Vinyl sulfone-based peptidomimetics as anti-trypanosomal agents: design, synthesis, biological and computational evaluation” (J Med Chem, 2013)
Activity calls are given as the source filed them. No cut-off for these calls is given here.

Legend:
[1] = system: HL-60; experiment: Cytotoxicity against human HL60 cells after 48 hrs by Alamar Blue assay; assay type: cell-based; conditions: hl-60, 48 h
How it was run: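 HL-60 cells grown in RPMI-1640 with 10% heat-inactivated FBS, penicillin/streptomycin and 2 mM L-glutamine, 37°C, 5% CO2. Seeded at 2×10^5 cells/ml with varying inhibitor concentrations or DMSO alone. Alamar Blue added after 30-32 h, total incubation 48 h. Absorbance read at 540 and 595 nm. EC50 derived from percent signal inhibition versus inhibitor-free controls.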

[2] = Selectivity for bloodstream form of Trypanosoma brucei brucei MITat1.1 over human HL60 cells; parameters: species or system HL-60
How it was run: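 Both were measured by seeding at 2×10^5 cells/ml with varying inhibitor concentrations, reading absorbance at 540 and 595 nm, and comparing to inhibitor-free controls.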

[3] = system: Trypanosoma brucei brucei; experiment: Antitrypanosomal activity against bloodstream form of Trypanosoma brucei brucei MITat1.1 after 6 to 8 hrs by Alamar Blue assay; assay type: functional, organism-based; conditions: in the assay text read “after 24 hrs” for “after 6 to 8 hrs”
How it was run: (§1)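 T. b. brucei MITat1.1 cultured in HMI-9 with 10% heat-inactivated FBS, subcultured 1:10 every 24 h to stay in log phase, 37°C, 5% CO2. Seeded at 2×10^5 cells/ml with varying inhibitor concentrations or DMSO alone. Alamar Blue added after 6-8 h, total incubation 24 h. Absorbance read at 540 and 595 nm. EC50 from 4-parameter logistic fit of percent inhibition versus controls.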

[4] = system: Trypanosoma brucei brucei; experiment: Antitrypanosomal activity against bloodstream form of Trypanosoma brucei brucei MITat1.1 after 24 hrs by Alamar Blue assay
[5] = system: Trypanosoma brucei brucei; experiment: Antitrypanosomal activity against bloodstream form of Trypanosoma brucei brucei MITat1.1 assessed as bigeye phenotype at 0.78 uM after 24 hrs by epifluorescence microscopy relative to untreated control; assay type: functional, organism-based
How it was run: (§2)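 Trypanosomes exposed to the stated concentration at 37°C for 24 h, then fixed 10 min at 37°C in 3% (w/v) paraformaldehyde (final). Washed in PBS with 15 mM sodium azide, then in water, and settled on poly-L-lysine coated coverslips. Kinetoplast/nucleus counts and morphology scored by epifluorescence microscopy against an untreated control.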

[6] = system: Trypanosoma brucei brucei; experiment: Antitrypanosomal activity against bloodstream form of Trypanosoma brucei brucei MITat1.1 assessed as increase in multinucleate cells at 0.78 uM after 24 hrs by epifluorescence microscopy relative to untreated control; assay type: functional, organism-based; how it was run: as §2
[7] = system: Trypanosoma brucei brucei; experiment: Antitrypanosomal activity against bloodstream form of Trypanosoma brucei brucei MITat1.1 assessed as bigeye phenotype at 55.6 uM after 24 hrs by epifluorescence microscopy relative to untreated control; assay type: functional, organism-based; how it was run: as §2
[8] = system: Trypanosoma brucei brucei; experiment: Antitrypanosomal activity against bloodstream form of Trypanosoma brucei brucei MITat1.1 assessed as increase in multinucleate cells at 55.6 uM after 24 hrs by epifluorescence microscopy relative to untreated control; assay type: functional, organism-based; how it was run: as §2
[9] = system: Trypanosoma brucei brucei; experiment: Antitrypanosomal activity against bloodstream form of Trypanosoma brucei brucei; assay type: functional, organism-based; how it was run: as §1

SMILES | EC50 [3] [µM] | EC50 [4] [µM] | IC50 [9] [µM] | Activity [1] | Selectivity ratio [2] | Activity [3] | Activity [5] | Activity [6] | Activity [7] | Activity [8]
Cc1ccc(S(=O)(=O)NCCCC[C@@H](/C=C/S(=O)(=O)c2ccccc2)NC(=O)[C@H](Cc2ccccc2)NC(=O)OCc2ccccc2)cc1 | 0.25 |  |  |  | >220 | Dose-dependent effect |  |  |  | 
CC(C)(C)OC(=O)NCCCC[C@@H](CCS(=O)(=O)c1ccccc1)NC(=O)[C@H](Cc1ccccc1)NC(=O)OCc1ccccc1 |  | 26.4 |  |  | >2.1 | Dose-dependent effect |  |  |  | 
O=C(N[C@@H](Cc1ccccc1)C(=O)N[C@H](/C=C/S(=O)(=O)c1ccccc1)CCCCNS(=O)(=O)c1cccc2ccccc12)OCc1ccccc1 | 0.07 |  |  |  | >785.7 | Dose-dependent effect | Active | Active |  | 
COc1cc(Br)c(S(=O)(=O)NCCCC[C@@H](/C=C/S(=O)(=O)c2ccccc2)NC(=O)[C@H](Cc2ccccc2)NC(=O)OCc2ccccc2)cc1OC | 0.31 |  |  |  | >177.4 | Dose-dependent effect |  |  |  | 
Cl.NCCCC[C@@H](/C=C/S(=O)(=O)c1ccccc1)NC(=O)[C@H](Cc1ccccc1)NC(=O)OCc1ccccc1 | 22.4 |  |  |  | >2.4 | Dose-dependent effect |  |  |  | 
CN1CCN(C(=O)N[C@@H](Cc2ccccc2)C(=O)N[C@H](/C=C/S(=O)(=O)c2ccccc2)CCc2ccccc2)CC1 [K-777] |  | 5.56 | 0.1 |  | > 9.9 | Dose-dependent effect |  |  | Active | Active

Further lines, with some results ahead:

EC50 [3] [µM] | EC50 [4] [µM] | IC50 [9] [µM] | SMILES | Activity [1] | Selectivity ratio [2] | Activity [3] | Activity [5] | Activity [6] | Activity [7] | Activity [8]
0.82 |  |  | CC(C)(C)OC(=O)NCCCC[C@@H](/C=C/C(=O)c1ccccc1)NC(=O)[C@H](Cc1ccccc1)NC(=O)OCc1ccccc1 | Toxic | >67.1 | Dose-dependent effect |  |  |  | 
 | 0.66 |  | CC(C)(C)OC(=O)NCCCC[C@@H](/C=C/S(=O)(=O)c1ccccc1)NC(=O)[C@H](Cc1ccccc1)NC(=O)OCc1ccccc1 |  | >83 | Dose-dependent effect |  |  |  | 
 | 0.68 |  | CC(C)(C)OC(=O)NCCCC[C@@H](/C=C/S(=O)(=O)c1cccc2ccccc12)NC(=O)[C@H](Cc1ccccc1)NC(=O)OCc1ccccc1 |  | >80.1 | Dose-dependent effect |  |  |  | 
1.18 |  |  | CC(C)C[C@H](NC(=O)OCc1ccccc1)C(=O)N[C@H](/C=C/S(=O)(=O)c1ccccc1)CCCCNC(=O)OC(C)(C)C |  | >46.6 | Dose-dependent effect |  |  |  | 
1.03 |  |  | CC(C)(C)OC(=O)NCCCC[C@@H](/C=C/S(=O)(=O)c1ccc2ccccc2c1)NC(=O)[C@H](Cc1ccccc1)NC(=O)OCc1ccccc1 |  | >53.4 | Dose-dependent effect |  |  |  | 
 | 9.96 |  | CC(C)(C)OC(=O)NCCCC[C@@H](/C=C/S(=O)(=O)c1ccccc1)NC(=O)[C@@H]1CCCN1C(=O)OCc1ccccc1 |  | >5.7 | Dose-dependent effect |  |  |  | 
